Calls of active or inactive are those of the source. The rule behind the calls is not given here.
Key:
[1] = tested on: Botrytis cinerea; assay: Antifungal activity against Botryotinia fuckeliana assessed as growth inhibition at 0.01 to 200 ug/plug; assay type: functional, organism-based
Method in brief: (§1)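 Plugs cut from actively growing colony margins (L. maculans UWA P11 grown on V8 agar; B. cinerea and P. cinnamomi kept on PDA) were placed centrally on one-fifth strength PDA plates. Purified compound dissolved in filter-sterilized EtOAc was applied on top of each plug and the solvent evaporated; a solvent-only control was included. Colony diameter (mm) was measured daily. Three replicates per treatment; experiment run twice.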

[2] = tested on: Plenodomus lingam; assay: Antifungal activity against Leptosphaeria maculans isolate UWA P11 assessed as growth inhibition at 0.01 to 200 ug/plug; assay type: functional, organism-based; method in brief: as §1
[3] = tested on: Phytophthora cinnamomi; assay: Antifungal activity against Phytophthora cinnamomi assessed as growth inhibition at 0.01 to 200 ug/plug; assay type: functional, organism-based; method in brief: as §1
[4] = tested on: Phytophthora cinnamomi; assay: Antifungal activity against Phytophthora cinnamomi assessed as growth inhibition at 100 ug/plug; assay type: functional, organism-based; method in brief: as §1
[5] = tested on: Plenodomus lingam; assay: Antifungal activity against Leptosphaeria maculans isolate UWA P11 assessed as growth inhibition at 100 ug/plug; assay type: functional, organism-based; method in brief: as §1
[6] = tested on: Phytophthora cinnamomi; assay: Antifungal activity against Phytophthora cinnamomi assessed as growth inhibition at 200 ug/plug; assay type: functional; method in brief: as §1
[7] = tested on: Plenodomus lingam; assay: Antifungal activity against Leptosphaeria maculans isolate UWA P11 assessed as growth inhibition at 200 ug/plug; assay type: functional; method in brief: as §1
[8] = tested on: Botrytis cinerea; assay: Antifungal activity against Botryotinia fuckeliana assessed as growth inhibition at 200 ug/plug; assay type: functional; method in brief: as §1
[9] = tested on: Plenodomus lingam; assay: Antifungal activity against Leptosphaeria maculans isolate UWA P11 assessed as growth inhibition at 1 to 100 ug/plug; assay type: functional
[10] = tested on: Phytophthora cinnamomi; assay: Antifungal activity against Phytophthora cinnamomi assessed as growth inhibition at 1 to 100 ug/plug; assay type: functional
[11] = tested on: Phytophthora cinnamomi; assay: Antifungal activity against Phytophthora cinnamomi assessed as growth inhibition at 1 to 10 ug/plug; assay type: functional, organism-based; method in brief: as §1
[12] = tested on: Botrytis cinerea; assay: Antifungal activity against Botryotinia fuckeliana assessed as growth inhibition at 1 to 10 ug/plug; assay type: functional, organism-based; method in brief: as §1

With `Cc1cc(O)c2c(c1)C(=O)c1ccccc1C2=O` the “growth inhibition (GI)” value [1] was “inactive”, the “growth inhibition (GI)” value [2] was “inactive” and the “growth inhibition (GI)” value [3] was “inactive”.
In the case of `C/C=C/C=C/CC1=C(CC(C)=O)C(=O)OC1`, the “growth inhibition (GI)” value [4] is reported as “Active” and the “growth inhibition (GI)” value [5] is reported as “Active”.
For `Cc1cc(O)c2c(c1)C(=O)c1cccc(O)c1C2=O`, the “growth inhibition (GI)” value [1] was “inactive”, the “growth inhibition (GI)” value [2] was “inactive” and the “growth inhibition (GI)” value [3] was “inactive”.
`C/C=C/C=C/CC1=C(CC(C)O)C(=O)OC1` (stereo not given) [HARZIANOLIDE] was tested, and the “growth inhibition (GI)” value [6] was <25%, the “growth inhibition (GI)” value [7] was <25% and the “growth inhibition (GI)” value [8] was <25%.
`C/C=C/CC(C)C(=O)c1c(O)c(OC)c(OC)[nH]c1=O` (stereo not given) [HARZIANOPYRIDONE] was tested, and the “growth inhibition (GI)” value [9] was 100% and the “growth inhibition (GI)” value [10] was 100%.
For `C/C=C/C=C/C1=CC2=CC(=O)[C@](C)(OC(=O)[C@H](C)O)C(=O)C2=CO1`, the “growth inhibition (GI)” value [11] was “Active” and the “growth inhibition (GI)” value [12] was “Active”.

From ChEMBL document CHEMBL3046508, “Factors affecting the production of Trichoderma harzianum secondary metabolites during the interaction with different plant pathogens” (2009)
